Data taken from ChEMBL document CHEMBL4837218, “Synthesis and in vitro antitumour activity of 4(R)-methyl-3-O-phosphonomethyl-α-l-threose nucleosides” (Eur J Med Chem, 2021).
Activity calls are given as the source filed them. No cut-off for these calls is given here.

Experiments:
MDA-MB-231 [1] = test: Potency index, ratio of 5-FU IC50 to test compound IC50 for anticancer activity against human MDA-MB-231 cells measured after 72 hrs by MTT assay; type: functional
In short: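 MTT assay: 3000 exponentially growing cells per well, 12 h at 37 °C. Medium replaced with compound at a range of concentrations for 72 h. MTT (5 mg/mL stock) added for 4 h, formazan dissolved in DMSO. Absorbance read at 570 nm (reference 630 nm); percent inhibition gives IC50. Index is 5-FU IC50 divided by test-compound IC50.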

MCF7 [2] = test: Inhibition of colony formation in human MCF7 cells incubated for 24 hrs followed by medium removal and measured after 7 days by crystal violet staining based assay; type: functional, cell-based; settings: dose 1-4 µM
In short: (§1)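 Cells seeded at 1 × 10³ per well in six-well plates and left overnight. Compound (DMSO solution) given in fresh medium for 24 h, then medium removed and plates grown another 7 days. Colonies washed with PBS, fixed in 4% paraformaldehyde 30 min, stained with 0.1% crystal violet 30 min, photographed and counted.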

MDA-MB-231 [3] = test: Inhibition of colony formation in human MDA-MB-231 cells incubated for 24 hrs followed by medium removal and measured after 7 days by crystal violet staining based assay; type: functional, cell-based; settings: dose 3-9 µM; in short: as §1
MCF7 [4] = test: Cell cycle arrest in human MCF7 cells assessed as accumulation at G2/M phase at 2 uM measured after 48 hrs by propidium iodide staining based flow cytometry (reference value: 0.01 %); type: functional
MDA-MB-231 [5] = test: Cell cycle arrest in human MDA-MB-231 cells assessed as accumulation at S phase at 9 uM measured after 48 hrs by propidium iodide staining based flow cytometry (reference value: 35.54 %); type: functional
MDA-MB-231 [6] = test: Cell cycle arrest in human MDA-MB-231 cells assessed as accumulation at G2/M phase at 9 uM measured after 48 hrs by propidium iodide staining based flow cytometry (reference value: 15.46 %); type: functional
MCF7 [7] = test: Induction of apoptosis in human MCF7 cells assessed as late apoptotic cells at 1 uM measured after 48 hrs by Annexin V-FITC/propidium iodide staining based flow cytometric analysis (reference value: 0.6 %); type: functional
MCF7 [8] = test: Induction of apoptosis in human MCF7 cells assessed as early apoptotic cells at 2 uM measured after 48 hrs by Annexin V-FITC/propidium iodide staining based flow cytometric analysis (reference value: 3 %); type: functional
MCF7 [9] = test: Induction of mitochondrial membrane potential loss in human MCF7 cells assessed as red fluorescence intensity at 1 uM measured after 48 hrs by JC1 staining-based flow cytometry analysis (reference value: 91.9%); type: functional
MCF7 [10] = test: Induction of mitochondrial membrane potential loss in human MCF7 cells assessed as green fluorescence intensity at 2 uM measured after 48 hrs by JC1 staining-based flow cytometry analysis (reference value: 8.1 %); type: functional
MDA-MB-231 [11] = test: Induction of mitochondrial membrane potential loss in human MDA-MB-231 cells assessed as green fluorescence intensity at 3 uM measured after 48 hrs by JC1 staining-based flow cytometry analysis (reference value: 0.8 %); type: functional
MDA-MB-231 [12] = test: Induction of mitochondrial membrane potential loss in human MDA-MB-231 cells assessed as green fluorescence intensity at 6 uM measured after 48 hrs by JC1 staining-based flow cytometry analysis (reference value: 0.8 %); type: functional
MCF7 [13] = test: Induction of DNA damage in human MCF7 cells assessed as increase in Chk2 protein expression at 1 to 4 uM measured after 48 hrs by western blot analysis; type: functional, cell-based; settings: dose 1-4 µM
In short: (§2)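 Cells exposed to graded concentrations for 48 h, then proteins extracted. Run on SDS-PAGE (5–15% gels) and transferred to nitrocellulose. Blocked 2 h in 5% nonfat milk in PBS/0.1% Tween 20, primary antibody overnight at 4 °C, biotin-conjugated secondary 1 h. Visualized on X-ray film with densitometric quantitation; three independent experiments.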

MCF7 [14] = test: Induction of G2/M phase cell cycle arrest in human MCF7 cells assessed as decrease in p-cdc2 protein expression at 1 to 4 uM measured after 48 hrs by western blot analysis; type: functional, cell-based; settings: dose 1-4 µM; in short: as §2
MDA-MB-231 [15] = test: Induction of DNA damage in human MDA-MB-231 cells assessed as increase in Chk2 phosphorylation at Thr68 residue at 3 to 9 uM measured after 48 hrs by western blot analysis; type: functional, cell-based; settings: dose 3-9 µM; in short: as §2
MCF7 [16] = test: Induction of apoptosis in human MCF7 cells assessed as increase in cleaved caspase 3 protein expression at 1 to 4 uM measured after 48 hrs by western blot analysis; type: functional, cell-based; settings: dose 1-4 µM
In short: (§3)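 MCF-7 and MDA-MB-231 breast cancer cells treated 48 h with a concentration series, then lysed for protein. SDS-PAGE on 5–15% gels, transfer to nitrocellulose. Blocked 2 h in 5% nonfat milk/PBS-0.1% Tween 20, primary antibodies overnight at 4 °C, biotin-conjugated secondary 1 h. X-ray film detection with densitometric quantification.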

MCF7 [17] = test: Induction of apoptosis in human MCF7 cells assessed as increase in cleaved caspase 7 protein expression at 1 to 4 uM measured after 48 hrs by western blot analysis; type: functional, cell-based; settings: dose 1-4 µM; in short: as §3
MDA-MB-231 [18] = test: Induction of apoptosis in human MDA-MB-231 cells assessed as increase in cleaved caspase 7 protein expression at 3 to 9 uM measured after 48 hrs by western blot analysis; type: functional, cell-based; settings: dose 3-9 µM; in short: as §3
MDA-MB-231 [19] = test: Induction of apoptosis in human MDA-MB-231 cells assessed as increase in cleaved caspase 9 protein expression at 3 to 9 uM measured after 48 hrs by western blot analysis; type: functional, cell-based; settings: dose 3-9 µM; in short: as §3
MCF7 [20] = test: Inhibition of PI3K/AKT signalling pathway in human MCF7 cells assessed as downregulation of 85ap-PI3K expression at 1 to 4 uM measured after 48 hrs by Western blot analysis; type: cell-based; settings: dose 1-4 µM
In short: (§4)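 After 48 h exposure to compound at several concentrations, cells collected and proteins extracted. SDS-PAGE on 5–15% gels, transfer to nitrocellulose, blocking 2 h in 5% nonfat milk in PBS/0.1% Tween 20, primary antibodies overnight at 4 °C, biotin-conjugated secondary 1 h. Detection on X-ray film; band densitometry.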

MCF7 [21] = test: Inhibition of PI3K/AKT signalling pathway in human MCF7 cells assessed as downregulation of AKT phosphorylation at Ser473 residue at 1 to 4 uM measured after 48 hrs by Western blot analysis; type: cell-based; settings: dose 1-4 µM; in short: as §4
MDA-MB-231 [22] = test: Induction of G2/M phase cell cycle arrest in human MDA-MB-231 cells assessed as downregulation of p-cdc2 protein expression at 9 uM measured after 48 hrs in presence of cdc25c inhibitor, NSC663284 by western blot analysis; type: functional, cell-based
MDA-MB-231 [23] = test: Induction of apoptosis in human MDA-MB-231 cells assessed as increase in cleaved caspase 3 protein expression at 9 uM measured after 48 hrs in presence of cdc25c inhibitor, NSC663284 by western blot analysis; type: functional, cell-based
In short: (§5)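 Four arms per cell line: untreated, test compound, 0.3 µM NSC663284 alone, and combination. Proteins harvested after 48 h and resolved by SDS-PAGE on 5–15% gels, transferred to nitrocellulose. Blocked 2 h in milk/PBS-Tween, primary antibodies overnight at 4 °C, biotin-conjugated secondary. Read on X-ray film with densitometry.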

MDA-MB-231 [24] = test: Induction of apoptosis in human MDA-MB-231 cells assessed as increase in cleaved caspase 9 protein expression at 9 uM measured after 48 hrs in presence of cdc25c inhibitor, NSC663284 by western blot analysis; type: functional, cell-based; in short: as §5

Q: C[C@H]1O[C@@H](n2cnc3c(N)nc(F)nc32)[C@H](O)[C@H]1OCP(=O)([O-])[O-].[Na+].[Na+] was tested. Which “Ratio IC50” value (MDA-MB-231 [1]) did it give?
A: 47

Q: What about the inhibition (MCF7 [2]) of the same molecule?
A: Dose-Dependent Effect

Q: And the inhibition (MDA-MB-231 [3])?
A: Dose-Dependent Effect

Q: And the Activity (MCF7 [4])?
A: 17.9%

Q: What about the Activity (MDA-MB-231 [5]) of the same molecule?
A: 32.34%

Q: And the Activity (MDA-MB-231 [6])?
A: 31.49%

Q: What about the Activity (MCF7 [7]) of the same molecule?
A: 4.6%

Q: What about the Activity (MCF7 [8]) of the same molecule?
A: 46.3%

Q: What about the Activity (MCF7 [9]) of the same molecule?
A: 90.9%

Q: What about the Activity (MCF7 [10]) of the same molecule?
A: 32.8%

Q: What about the Activity (MDA-MB-231 [11]) of the same molecule?
A: 1.4%

Q: And the Activity (MDA-MB-231 [12])?
A: 36.2%

Q: What about the Activity (MCF7 [13]) of the same molecule?
A: Active

Q: And the Activity (MCF7 [14])?
A: Active

Q: What about the Activity (MDA-MB-231 [15]) of the same molecule?
A: Active

Q: And the Activity (MCF7 [16])?
A: Active

Q: What about the Activity (MCF7 [17]) of the same molecule?
A: Active

Q: And the Activity (MDA-MB-231 [18])?
A: Active

Q: And the Activity (MDA-MB-231 [19])?
A: Active

Q: And the inhibition (MCF7 [20])?
A: Active

Q: What about the inhibition (MCF7 [21]) of the same molecule?
A: Active

Q: And the Activity (MDA-MB-231 [22])?
A: inactive

Q: And the Activity (MDA-MB-231 [23])?
A: inactive

Q: What about the Activity (MDA-MB-231 [24]) of the same molecule?
A: inactive
